T cruzi inh – inhibitors of intracellular T. cruzi growth, primary screen, luminescence, NIH3T3 host cells. inhibition, % (concentration not given with the values). T. cruzi beta-gal in NIH3T3, 90 h. 300,000 tested, 1.4% active;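 active means mean inhibition across valid replicates above about 55%, limit read from the data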;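 further: signal also drops with host cell toxicity which is not excluded here; 0% = plate median of DMSO wells and 100% = zero luminescence signal; higher percent means less beta-gal luminescence so fewer parasites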
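Read-out: Parasite load inhibition, % | Test system: Mouse NIH/3T3 fibroblasts infected with β-gal-expressing T. cruzi Tulahuen C4 | Amount: 5,000 cells/well | Medium: DMEM, 2% fetal bovine serum | Signal: GalScreen β-gal luminescence, detergent lysis, 60 min | Timing: 3 h attach, ≥90 h co-culture | Also added: Tulahuen C4 trypomastigotes, 5000/well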
Calb FLC – C. albicans growth inhibition with fluconazole, primary screen, CaCi-2 strain, Alamar Blue fluorescence; AID 1979, 2009; C. albicans CaCi-2 + fluconazole, 48 h; growth inhibition, % (concentration not given with the values); 300,000 tested, 0.57% active;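 active means growth inhibition above about 58% in most replicates, limit read from the data, passing the limit was not always enough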;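 further: all wells also contain fluconazole at 8 µg/ml as a sub-toxic cotreatment; 0% = median of DMSO wells and 100% = median of geldanamycin control wells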
CSC inhib – cancer stem cell viability inhibitors, primary screen, luminescence; cancer stem cell-like cells viability; 300,000 tested, 1.1% active; inhibition, % at 7.5 µM; AID 2717, 2010; in the data active means inhibition above about 75%; tested in HMLE shEcad cells
Bfl-1 A1 inh – caspase 3/7 activation in MEF A1-2A-BIM cells, primary screen, A1 inhibitor project, cell-based, luminescence, HTS; caspase activation, % (concentration not given with the values); 330,000 tested, 0.066% active; Caspase-Glo 3/7 luminescence, 3 h; percent of clofoctol response, vehicle zero;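 active means over half of replicate activation scores above 10%, or exactly half above 10 with the replicate mean above 10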
TAG inh – inhibitors of triacylglycerol accumulation, primary screen, cell-based, uHTS, fluorescence, H9c2. AID 651582, 2012. 230,000 tested, 0.66% active. H9c2 cells, Nile Red lipid (TAG) fluorescence; cells loaded with 200 µM oleic acid. inhibition, % at 12.5 µM;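 active means pattern-corrected inhibition of lipid staining of at least 50% with the nuclear-stain viability signal not falling by more than 50%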;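 further: 0% = DMSO wells and 100% = triacsin C control wells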
Beta apoptosis – inhibitors of cytokine-induced beta cell apoptosis, primary screen, luminescence. INS-1E cytokine-induced death, ATP luminescence, 48 h; percent of positive-control rescue, neutral wells zero. protection from apoptosis, % (no concentration beside the values). 300,000 tested, 0.8% active. AID 435005, 2010;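 active means Every replicate reaches about 75%, or at least half do and their mean reaches it too, limit read from the data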;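 further: 0% = cytokine-treated negative control wells and 100% = positive control rescue; higher means more ATP so stronger rescue from cytokine killing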
* hit, by the source's call; u = inconclusive; x = no result given. Rows were chosen to be rich in hits. Some 3.1% of all compounds tested hit in one or more screens of this group.

SMILES | T cruzi inh | Calb FLC | CSC inhib | Bfl-1 A1 inh | TAG inh | Beta apoptosis
Cc1ccnc(NS(=O)(=O)c2ccc(NC(=O)c3ccc([N+](=O)[O-])s3)cc2)n1 | 66.9* | 8.7 | 27.0 | 0.8 | 8.0 | -8.6
O=C(NCc1cccnc1)c1ccccc1NS(=O)(=O)c1ccc(Br)cc1 | x | x | 1.9 | -0.2 | -12.6 | -7.2
O=C(Nc1ccc(OCC(F)(F)C(F)F)c(C(F)(F)F)c1)c1ccc(Cl)cc1 | 48.3 | 14.5 | u | 0.4 | 40.3 | 78.7*
CCN(CC)CCNC(=O)c1cc2c(-c3ccc(Cl)cc3)nn(C)c2s1 | 39.5 | -3.0 | x | x | 65.1* | x
CCOc1cc(S(=O)(=O)NCc2ccccc2)c(OCC)cc1-n1cnnn1 | 5.0 | 100.0* | 8.7 | 1.0 | x | -4.3
CC(NS(=O)(=O)c1ccc(F)cc1)C(=O)Nc1ccc2c(c1)OCCO2 (stereo unspecified) | -11.0 | 2.9 | -5.2 | -0.2 | -8.7 | -2.3
O=C(c1ccoc1)N1CCC2(CC1)Oc1ccc(F)cc1C(=O)C21CC(c2ccccc2)=NO1 (stereo unspecified) | -2.2 | 92.0* | 0.2 | 0.3 | 27.5 | 8.6
COc1ccc(-c2cn(CCc3c[nH]c4ccccc34)nn2)cc1 | -9.2 | -3.7 | 96.2* | 1.5 | -41.5 | 1.4
CCOc1ccc(Br)cc1C1C(C(=O)OC)=C(N)Oc2cc(N(C)C)ccc21 (stereo unspecified) | 69.2* | -3.4 | 55.7 | 0.0 | 42.8 | 2.2
CCOc1cc(-c2nc(-c3ccccc3)c(-c3cc([N+](=O)[O-])ccc3C)[nH]2)ccc1O | 56.9* | 51.6 | x | x | x | 5.2
O=C(COC(=O)/C=C/c1ccc(OC(F)F)cc1)Nc1cccc(S(=O)(=O)N2CCOCC2)c1 | x | x | -12.1 | -1.3 | -7.7 | -1.5
COc1ccc(NC(=O)C[C@H]2C(=O)N(CCc3ccccc3)C[C@@H]2c2ccc(OC)cc2)cc1 | x | x | x | x | -15.1 | x
COC(=O)c1ccccc1NC(=O)CSc1nnc(-c2cccnc2)o1 | -8.2 | 2.1 | 17.7 | -0.1 | x | 6.1
Cc1ccc(NC(=O)CCNS(=O)(=O)c2ccc3[nH]c(=O)oc3c2)cc1F | -0.9 | -8.1 | -0.9 | 0.8 | x | -1.3
CCOc1ccc2nc3cc(NCc4ccc(OC)cc4)ccc3c(N)c2c1 | 52.6 | 102.0* | 120.8* | 0.3 | x | 28.2
Clc1ccc(C[n+]2cc(-c3ccccc3)n3c2CCC3)cc1Cl | 59.4* | -37.9 | -4.2 | 0.2 | x | 16.8
CN(CCNC(=O)C1CC(=O)N(c2ccc(F)c(Cl)c2)C1)Cc1ccccc1 (stereo unspecified) | 59.9* | -7.6 | 2.4 | -0.5 | x | -1.6
C/C(=N\Nc1cccc(Cl)c1)C1(C)N(O)C(C)(C)C(c2ccco2)=[N+]1[O-] (stereo unspecified) | 37.4 | -11.3 | 83.8* | 0.6 | 5.3 | 7.3
O=c1c2c3c(sc2nc(NCCOCCO)n1Cc1ccco1)CCCCC3 | x | -0.2 | -10.4 | 0.3 | -6.1 | -0.5
O=C1CC(=C(c2ccccc2)c2ccccc2)C(=O)N1CCCCN1CCN(c2cccc(Cl)c2)CC1 | 32.1 | u | 113.1* | 0.2 | 7.9 | -3.8
CN(c1ccc(OCC(=O)NC2CCC(O)CC2)cc1)S(=O)(=O)c1ccc(Cl)cc1 (stereo unspecified) | x | x | x | 14.7* | -18.4 | -0.6
O=C(CC1SC(N2CCCC2)=NC1=O)Nc1ccc(C(=O)N2CCN(c3cccc(Cl)c3)CC2)cc1 (stereo unspecified) | 21.8 | 7.9 | 3.8 | -4.2 | -20.7 | 0.2
O=C(c1ccco1)N1CCN(c2ncnc3c(-c4ccccc4)nsc23)CC1 | 8.4 | 89.0* | 4.3 | -1.7 | -2.2 | 5.7
COc1cc([C@@H]2c3cc4c(cc3[C@@H](NC3CCN(Cc5ccccc5)CC3)[C@H]3COC(=O)[C@H]23)OCO4)cc(OC)c1O | 24.1 | 101.1* | x | x | x | x
Cc1cc(N/N=C/c2ccc(O)cc2)c2cccc(C)c2n1 | 46.6 | 1.3 | 22.5 | -1.4 | x | 43.5
